In brackets after ≈: the same amount, converted by molar mass.
Key:
Rattus norvegicus [1] = test: Dose normalized AUC (0 to t) in po dosed rat; format: ADME, organism-based; details: in vivo
[2] = Cmax in human at 900 mg, po administered as single dose at 30 mins post fat meal; format: ADME, organism-based; set-up: dose 900 mg, route oral; details: in vivo
Method in brief: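 Crossover study in 12 subjects (six of each sex). Each got a single oral 900 mg dose either fasted or 30 min after a fat-containing meal.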

Staphylococcus aureus [3] = test: Potency index, ratio of linezolid MIC90 to compound MIC90 for methicillin-resistant Staphylococcus aureus; format: functional
[4] = Cmax in fasted human at 300 mg, po administered as single dose; format: ADME, organism-based; set-up: dose 300 mg, route oral; details: in vivo
Method in brief: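 Healthy volunteers (12; six of each sex) in a three-period Latin-square crossover. Each received single oral doses of 300, 600 and 900 mg under fasting conditions, with a 1-week washout between doses. Parameters from a noncompartmental model.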

Enterococcus faecium = test: Bacteriostatic activity against vancomycin-resistant Enterococcus faecium; format: functional
Staphylococcus aureus [5] = test: Antibacterial activity against methicillin-sensitive Staphylococcus aureus ATCC 29213; format: functional
Rattus norvegicus [6] = test: Toxicity in rat assessed as mortality at 20 to 300 mg/kg, po bid administered for 4 weeks measured on day 1 to day 28; format: organism-based; set-up: dose 20-300 mg/kg, route oral; details: in vivo, 672 h
Method in brief: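 Rats, 10 per gender per group, given drug orally twice daily at 20, 100 and 200/300 mg/kg/day for 4 weeks, then a 4-week recovery period. The top dose of 200 mg/kg/day was raised to 300 mg/kg/day on day 15. The comparator was dosed the same way at 100 and 200 mg/kg/day. Monitoring covered mortality, body weight, hematology and bone marrow, with blood taken for TK on days 1, 14 and 28.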

[7] = Cmax in human at 800 mg, po administered as single dose with meal measured on day 1; format: ADME, organism-based; set-up: dose 800 mg, route oral; details: in vivo
Method in brief: (§1)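 Randomized, double-blind, placebo-controlled multiple-dose study in 32 healthy subjects, half male and half female. Each dose was taken with a meal, at 600 or 800 mg, 28 doses over 15 days. A single dose on days 1 and 15 gave full PK; BID (Q12h) dosing ran on days 2–14.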

[8] = Half life in male rat at 5 mg/kg, iv; format: ADME, organism-based; set-up: dose 5 mg/kg, route intravenous; details: in vivo
[9] = Clastogenicity in CHL cells assessed as induction of structural chromosomal aberration at 25 to 200 ug/mL measured over 24 hrs in absence of metabolic activation; format: toxicity, cell-based, Cricetulus griseus; details: chinese hamster
Method in brief: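 Chromosomal aberration test in Chinese hamster lung cells, run with and without metabolic activation. Exposure was 50−400 μg/mL for 6 h or 25−200 μg/mL for 24 h, and structural chromosome aberrations were scored.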

Rattus norvegicus [10] = test: Toxicity in female rat assessed as effect on hemoglobin level at 20 mg/kg/day, po bid administered for 4 weeks (reference value: 141.8 g/L); format: organism-based; set-up: route oral; details: in vivo, 672 h
[11] = Tmax in human at 600 mg, po administered as single dose with meal measured on day 15; format: ADME, organism-based; details: in vivo
Method in brief: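 Randomized, double-blind, placebo-controlled multiple-dose study in 32 healthy subjects, half male and half female. Dosing was 600 or 800 mg orally with a meal, 28 doses over 15 days. A single dose was given on days 1 and 15 for full PK, with Q12h (BID) dosing on days 2−14.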

[12] = Half life in female rat at 45 mg/kg, po; format: ADME, organism-based; set-up: dose 45 mg/kg, route oral; details: in vivo
Rattus norvegicus [13] = test: Toxicity in female rat assessed as effect on WBC count at 20 mg/kg/day, po bid administered for 4 weeks (reference value: 3.66 x 10^9/L); format: organism-based; set-up: route oral; details: in vivo, 672 h
[14] = Oral bioavailability in mouse; format: ADME, organism-based; details: in vivo
[15] = AUC (0 to t) in female rat at 45 mg/kg, po; format: ADME, organism-based; set-up: dose 45 mg/kg, route oral; details: plasma
Method in brief: (§2)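 Rat PK by gender, with single oral doses of 5, 15 and 45 mg/kg and an iv dose of 5 mg/kg. Tmax, Cmax, T1/2 and AUC0−t were reported per gender.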

[16] = test system: Streptococcus dysgalactiae subsp. equisimilis; test: Antibacterial activity against Streptococcus equisimilis; format: functional
Rattus norvegicus [17] = test: Toxicity in female rat assessed as effect on RBC count at 100 mg/kg/day, po bid administered for 4 weeks (reference value: 7.28 x 10^12/L); format: organism-based; set-up: route oral; details: in vivo, 672 h
[18] = Cmax in male rat at 5 mg/kg, po; format: ADME, organism-based; set-up: dose 5 mg/kg, route oral; details: in vivo
[19] = Tmax in female rat at 45 mg/kg, po; format: ADME, organism-based; set-up: dose 45 mg/kg, route oral; details: in vivo
Method in brief: (§3)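 Male and female rats received single oral doses of 5, 15 or 45 mg/kg, with 5 mg/kg iv as a reference arm. Tmax was read from the plasma concentration–time profile for each gender.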

[20] = Tmax in fasted human at 900 mg, po administered as single dose; format: ADME, organism-based; details: in vivo
Method in brief: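 Randomized single-dose, three-period Latin-square crossover in 12 healthy volunteers (six per gender), fasting. Single oral doses of 300, 600 and 900 mg were separated by a 1-week washout. PK parameters were derived by noncompartmental analysis.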

Staphylococcus aureus [21] = test: Antibacterial activity against methicillin-resistant Staphylococcus aureus; format: functional
[22] = Cmax in human at 600 mg, po administered as single dose with meal measured on day 15; format: ADME, organism-based; set-up: dose 600 mg, route oral; details: in vivo; method in brief: as §1
Staphylococcus aureus [23] = test: Antibacterial activity against methicillin-sensitive Staphylococcus aureus ATCC 29213 in mouse thigh infection model assessed as reduction of log10 CFU per thigh at 40 mg/kg, po; format: functional
Method in brief: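 Mouse thigh infection with S. aureus ATCC29213 (MSSA), 10 animals per dosing group. Oral doses were 5, 10, 20, 40 and 80 mg/kg. The read-out was log CFU per thigh after treatment, and the reduction (ΔLogCFU/thigh) was reported.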

Staphylococcus aureus [24] = test: Antibacterial activity against Staphylococcus aureus measured after 10 serial passages; format: functional
[25] = AUC (0 to t) in female rat at 5 mg/kg, po; format: ADME, organism-based; set-up: dose 5 mg/kg, route oral; details: plasma; method in brief: as §2
Rattus norvegicus [26] = test: Toxicity in female rat assessed as change in bone marrow at 200 to 300 mg/kg/day, po bid administered for 4 weeks; format: organism-based; set-up: route oral; details: in vivo, 672 h
Method in brief: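 Rats given the drug orally twice daily for 4 weeks, 10 rats per gender per group. Doses were 20, 100 and 200/300 mg/kg/day, with the top dose raised from 200 to 300 on day 15. Linezolid comparator at 100 and 200 mg/kg/day. Followed by a 4-week recovery. Mortality, body weight, hematology and bone marrow examined. TK blood sampled on days 1, 14 and 28.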

[27] = Tmax in female rat at 5 mg/kg, po; format: ADME, organism-based; set-up: dose 5 mg/kg, route oral; details: in vivo; method in brief: as §3
Staphylococcus aureus [28] = test: Antibacterial activity against methicillin-sensitive Staphylococcus aureus; format: functional
[29] = test system: Staphylococcus epidermidis; test: Antibacterial activity against methicillin-resistant Staphylococcus epidermidis; format: functional
Enterococcus faecalis = test: Antibacterial activity against vancomycin-sensitive Enterococcus faecalis ATCC 29212 in po dosed mouse systemic infection model; format: functional; details: ATCC 29212, po
[30] = Clastogenicity in CHL cells assessed as induction of structural chromosomal aberration at 50 to 400 ug/mL measured over 6 hrs in absence of metabolic activation; format: toxicity, cell-based, Cricetulus griseus; details: chinese hamster
Method in brief: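 Chinese hamster lung cells scored for structural chromosome aberrations with or without metabolic activation. Exposure was 50–400 μg/mL over 6 h, or 25–200 μg/mL over 24 h.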

O=C1C=CN(c2c(F)cc(N3C[C@H](CNc4ccon4)OC3=O)c(F)c2F)CC1 [CONTEZOLID]
AUCt/dose (Rattus norvegicus [1]): 3703 ng·h/mL/mg/kg | Cmax [2]: 42300 ng/mL | Ratio (Staphylococcus aureus [3]): 2 | Cmax [4]: 8070 ng/mL | MIC (Enterococcus faecium): 1 µg/mL (≈ 2.45 µM) | MIC50 (Enterococcus faecium): 1 µg/mL (≈ 2.45 µM) | MIC90 (Enterococcus faecium): 1 µg/mL (≈ 2.45 µM) | MIC (Staphylococcus aureus [5]): 1 µg/mL (≈ 2.45 µM) | Activity (Rattus norvegicus [6]): Non-toxic | Cmax [7]: 27800 ng/mL | half-life [8]: 0.99 h | Activity [9]: Non-toxic | Activity (Rattus norvegicus [10]): 137.8 g/L | Tmax [11]: 0.6 h | half-life [12]: 1.87 h | Activity (Rattus norvegicus [13]): 4.5 ×10⁹ /L | bioavailability [14]: 69% | AUC(0-t) [15]: 230 µg·h/mL | MIC [16]: 1 µg/mL (≈ 2.45 µM) | MIC50 [16]: 1 µg/mL (≈ 2.45 µM) | MIC90 [16]: 1 µg/mL (≈ 2.45 µM) | Activity (Rattus norvegicus [17]): 6.67 ×10¹² /L | Cmax [18]: 4600 ng/mL | Tmax [19]: 1.67 h | Tmax [20]: 1.4 h | MIC90 (Staphylococcus aureus [21]): 0.5 µg/mL (≈ 1.22 µM) | Cmax [22]: 20600 ng/mL | deltalog10CFU (Staphylococcus aureus [23]): 3.42 | MIC (Staphylococcus aureus [24]): 4 µg/mL (≈ 9.8 µM) | AUC(0-t) [25]: 31.5 µg·h/mL | Activity (Rattus norvegicus [26]): Toxic | Tmax [27]: 0.67 h | MIC (Staphylococcus aureus [28]): 0.5 µg/mL (≈ 1.22 µM) | MIC50 (Staphylococcus aureus [28]): 0.5 µg/mL (≈ 1.22 µM) | MIC90 (Staphylococcus aureus [28]): 0.5 µg/mL (≈ 1.22 µM) | MIC50 [29]: 0.25 µg/mL (≈ 0.612 µM) | MIC90 [29]: 0.5 µg/mL (≈ 1.22 µM) | ED50 (Enterococcus faecalis): 14.1 mg/kg | Activity [30]: Non-toxic

From ChEMBL document CHEMBL3286113, “New potent antibacterial oxazolidinone (MRX-I) with an improved class safety profile” (J Med Chem, 2014)
